Data reported in ChEMBL document CHEMBL2016504, “New saccharin derivatives as tyrosinase inhibitors” (Bioorg Med Chem, 2012).

Tested on: Musa x paradisiaca
Assay: Competitive inhibition of banana tyrosinase using catechol as substrate by Lineweaver-Burk plot analysis
In short: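 Banana PPO was partially purified: ammonium sulfate to 80% saturation, dialysis in 5 mM phosphate, then a Sepharose 4B-tyrosine-p-aminobenzoic acid affinity column eluted with 1 M NaCl, 5 mM phosphate, pH 7.0. Catechol oxidation was read as the rise in A420, in duplicate, corrected for non-enzymatic change. Ki and inhibition type came from Lineweaver–Burk 1/V vs 1/[S] plots at two inhibitor levels (0.01–0.20 mM).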

SMILES	Kic
O=C1NS(=O)(=O)c2cc(NC(=S)Nc3ccc(F)cc3)ccc21	14.8 µM
COc1ccc(NC(=O)Nc2ccc3c(c2)S(=O)(=O)NC3=O)cc1	16.6 µM
O=C1NS(=O)(=O)c2cc(NC(=S)Nc3ccc([N+](=O)[O-])cc3)ccc21	19.5 µM
O=C(Nc1cccc([N+](=O)[O-])c1)Nc1ccc2c(c1)S(=O)(=O)NC2=O	16.9 µM
O=C1NS(=O)(=O)c2cc(NC(=S)Nc3ccc(Cl)cc3Cl)ccc21	10.1 µM
O=C(Nc1ccc([N+](=O)[O-])cc1)Nc1ccc2c(c1)S(=O)(=O)NC2=O	22 µM
O=C(Nc1ccc(Cl)c(Cl)c1)Nc1ccc2c(c1)S(=O)(=O)NC2=O	14.9 µM
O=C(Nc1ccc(F)cc1)Nc1ccc2c(c1)S(=O)(=O)NC2=O	15.6 µM
Cc1ccc(NC(=O)Nc2ccc3c(c2)S(=O)(=O)NC3=O)cc1	16.2 µM
Cc1ccc(NC(=S)Nc2ccc3c(c2)S(=O)(=O)NC3=O)cc1	9.96 µM
COc1ccc(NC(=S)Nc2ccc3c(c2)S(=O)(=O)NC3=O)cc1	9.81 µM
O=C1NS(=O)(=O)c2cc(NC(=S)Nc3cc(Cl)cc(Cl)c3)ccc21	13.7 µM
O=C(Nc1ccc(Cl)cc1)Nc1ccc2c(c1)S(=O)(=O)NC2=O	40.2 µM

Continued, values first:

Kic	SMILES
11.1 µM	O=C1NS(=O)(=O)c2cc(NC(=S)Nc3cccc(F)c3)ccc21
13.6 µM	Nc1ccc2c(c1)S(=O)(=O)NC2=O
14.1 µM	COc1cccc(NC(=O)Nc2ccc3c(c2)S(=O)(=O)NC3=O)c1
28.3 µM	O=C1NS(=O)(=O)c2cc(NC(=S)Nc3cccc(Cl)c3)ccc21
4.23 µM	O=C1NS(=O)(=O)c2cc(NC(=S)Nc3ccccc3F)ccc21
12.1 µM	O=C(Nc1cccc(F)c1)Nc1ccc2c(c1)S(=O)(=O)NC2=O
13.4 µM	O=C(Nc1ccccc1)Nc1ccc2c(c1)S(=O)(=O)NC2=O
3.95 µM	O=C1NS(=O)(=O)c2cc(NC(=S)Nc3cccc(I)c3)ccc21
35.1 µM	O=C(Nc1ccc2c(c1)S(=O)(=O)NC2=O)Nc1ccccc1F
10.7 µM	O=C1NS(=O)(=O)c2cc(NC(=S)Nc3ccccc3)ccc21
5.85 µM	O=C(Nc1cccc(Cl)c1)Nc1ccc2c(c1)S(=O)(=O)NC2=O

Target: not listed separately
Assay: Inhibition of desert banana tyrosinase using p-cresol as substrate
Set-up: species or system Musa acuminata

IC50	Ki	SMILES
437 µM	530 µM	O=C1O[C@H]([C@@H](O)CO)C(O)=C1O [ASCORBIC ACID]
65 µM		O=S(O)S(=O)(=O)O [SODIUM METABISULFITE]
63 µM		O[C@@H](CS)[C@@H](O)CS (relative stereo) [DITHIOTHREITOL]
322 µM		N[C@@H](CS)C(=O)O [CYSTEINE]
